Assay [1] relates to HD-MB03. Nature of the assay: Anti-proliferative activity against human HD-MB03 cells expressing dominant-negative TP53 mutant assessed as reduction in cell viability at 1 to 6000 nM incubated for 72 hrs by MTT assay. The format is functional, cell-based. The settings on record: dose 1-6000 nM. The gist of the method: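 HD-MB3 was stably transfected with pMSCV-puro-p53DD and selected in 2 μg/mL puromycin. Cells were seeded in triplicate at 2 × 10^3 per well with 24h adherence, then exposed to serially diluted JQ1 in full medium for 72h. Viability was read by MTT.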

The subject of assay [2] is HD-MB03. The assay can be described thus: Anti-proliferative activity against human HD-MB03 cells assessed as reduction in cell viability incubated for 120 hrs by MTT assay. Conditions: HD-MB03, 120 h. The format is functional, cell-based. An outline of the steps:
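Cells seeded in triplicate at 2 × 10^3 per well and allowed to adhere for 24h. JQ1 was given as serial dilutions in full medium, 1nM-6µM, from a 10 mM DMSO stock. Viability was read by MTT at each time point and IC50 derived from dose-response curves. Culture media were RPMI 1640/10% FCS for HD-MB3 (plus 1% NEAA), ONS-76, Daoy and UW-228, and EMEM/10% FCS for D-283 and D-341.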
In general terms: Tetrazolium assays rely on reduction of a dye to a coloured formazan, in cell work by metabolically active cells.

The subject of assay [3] is HD-MB03. The assay can be described thus: Antiproliferative activity against human HD-MB03 cells at 500 nM incubated for 72 hrs by BrdU ELISA method. The format is functional, cell-based. The gist of the method:
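Cells seeded in triplicate at 2 × 10^3 per well with 24h adherence, then treated with 500 nM JQ1 or DMSO control for 72h. Proliferation was measured by BrdU incorporation ELISA. Experiments were run independently at least 3 times.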

For assay [4], the system named is HD-MB03. Nature of the assay: Inhibition of BRD4 female athymic (nu/nu) mouse xenografted with human HD-MB03 cells as reduction in MYC protein expression in tumor at 50 mg/kg, ip administered at 0, 12, 24 and 36 hrs over 2-day course by Western blot analysis. The format is functional, organism-based. An outline of the steps: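 Same flank HD-MB3 xenografts in female nu/nu mice. Given 4 i.p. doses of JQ1 50 mg/kg (or DMSO) at 0, 12, 24 and 36h; tumours excised 4h after the last dose and snap-frozen. MYC measured by RT-PCR (mean ± S.D.) or western blot with β-actin loading control, 3 tumours per group.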

The source made the active and inactive calls. No cut-off for these calls is given here.

`Cc1sc2c(c1C)C(c1ccc(Cl)cc1)=N[C@@H](CC(=O)OC(C)(C)C)c1nnc(C)n1-2`: the result in assay [1] was inactive. The IC50 in assay [2] was determined as 153 nM. Besides, the result in assay [3] was Active. The inhibition result in assay [4] was “Active”.

By IC50 is commonly meant the concentration that gives 50% inhibition.
